# Source: ChEMBL document CHEMBL3992512, “The Discovery and Hit-to-Lead Optimization of Tricyclic Sulfonamides as Potent and Efficacious Potentiators of Glycine Receptors” (J Med Chem, 2017)
# The source made the active and inactive calls.
# Legend:
# [1] = target: Glycine receptor alpha-3/beta (Homo sapiens) (UniProt O75311+P48167); test: Positive allosteric modulation of human glycine alpha3beta receptor expressed in HEK293T cells assessed as compound concentration required to induce up to 3-fold leftward shift in glycine-induced increase in chloride ion flux after 4 mins by Schild plot analysis; format: cell-based
# How it was run: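 HEK293T cells stably expressing human GlyRα3β, ~12000 cells/well, plated overnight and loaded with membrane potential blue dye. Glycine 1:2 dilution series premixed with compound at varying concentrations in HEPES/NaCl/mannitol buffer, pH 7.4. FLIPR fluorescence read 4 min and processed as AUC over baseline. mEC₃ is the lowest tested concentration giving a ≥3-fold leftward shift of glycine EC₅₀.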
# [2] = Intrinsic clearance in mouse liver microsomes up to 40 mins in presence of NADPH; format: ADME, microsome; details: read-out: CLH
# [3] = Passive apparent permeability in MDCK cells; format: ADME, cell-based, Canis lupus familiaris; details: dog
# How it was run: (§1)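 Bidirectional transport at 5 μM, in triplicate, across MDCK cells carrying control vector, human MDR1 or human ABCG2 (BCRP). Passive Papp is the mean of both directions in vector-control cells. Efflux ratios come from the MDR1 and BCRP lines.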
# human MDR1 = test: Efflux ratio of passive apparent permeability in MDCK cells harboring human MDR1; format: ADME, cell-based, Canis lupus familiaris; details: dog; how it was run: as §1
# human BCRP = test: Efflux ratio of passive apparent permeability in MDCK cells harboring human BCRP; format: ADME, cell-based, Canis lupus familiaris; details: dog; how it was run: as §1
# Mus musculus [4] = test: Antiallodynic activity in mouse model of spared nerve injury-induced tactile allodynia assessed as tactile threshold at 30 mg/kg, po measured 90 mins post dose by Von Frey filament assay; format: functional, organism-based
# [5] = Ratio of unbound Cmax in mouse brain to EC50 for glycine alpha3 receptor in mouse model of spared nerve injury-induced tactile allodynia at 60 mg/kg, po
# [6] = Ratio of unbound Cmax in mouse brain to EC50 for glycine alpha3 receptor in mouse model of spared nerve injury-induced tactile allodynia at 50 mg/kg, po
# [7] = Drug degradation in neutral buffer at 37 degC after 1 hr
# How it was run: (§2)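 Buffer stability was followed as percent decomposition at three conditions: neutral buffer at 37 °C over 1 h, pH 2 acidic buffer at room temperature, and pH 11 basic buffer at room temperature up to 20 h.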
# [8] = Chemical stability in pH 2 acidic buffer at room temperature measured immediately; format: physicochemical; how it was run: as §2
# [9] = Drug degradation in pH 11 basic buffer at room temperature measured after 20 hrs; how it was run: as §2
# Plasma [10] = test: Stability in mouse plasma; format: ADME, cell-free
# Mus musculus [11] = species: Mus musculus; test: Ex vivo positive allosteric modulation of glycine receptor in C57BL/6 mouse spinal cord assessed as potentiation of glycine-induced post synaptic current amplitude at 0.5 uM at holding potential of -60 mV after 10 mins in presence of sodium channel inhibitor TTX/AMPA/kainate receptor antagonist CNQX/GABAa receptor antagonist bicuculline/NMDA receptor antagonist APV by electrophysiology method relative to glycine alone
# How it was run: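 Adult mouse spinal cord slices; dorsal horn neurons in laminae I–II were identified histologically and confirmed glycinergic by focal glycine (20 μM) with strychnine (10 μM) reversal. Postsynaptic current amplitude was recorded with glycine 20 μM alone, then with glycine plus compound at 0.5 μM, then with strychnine added. The readout is the mean ratio of PSC amplitude (compound + glycine / glycine alone), n = 5.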
# [12] = Solubility in phosphate buffered saline; format: physicochemical
# [13] = Solubility in fasted state simulated intestinal fluid; format: physicochemical
# [14] = Ratio of unbound Cmax in mouse brain to EC50 for glycine alpha3 receptor in mouse model of spared nerve injury-induced tactile allodynia at 30 mg/kg, po
# How it was run: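 Mice dosed orally; unbound brain Cmax is total brain concentration × brain fraction unbound, sampled at multiple time points. It is divided by EC₅₀ for potentiation of mouse GlyRα3.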
# Plasma [15] = test: Unbound Cmax in mouse plasma at 30 mg/kg, ip; format: ADME, organism-based; details: in vivo
# [16] = target: T1, Glycine receptor subunit alpha-3 (Homo sapiens, UniProt O75311); test: Positive allosteric modulation of human glycine alpha3 receptor expressed in HEK293T cells assessed as potentiation of glycine-induced increase in chloride ion flux after 4 mins by membrane potential blue dye based FLIPR assay; format: cell-based, HEK-293T
# T1 sequence (O75311 whole entry): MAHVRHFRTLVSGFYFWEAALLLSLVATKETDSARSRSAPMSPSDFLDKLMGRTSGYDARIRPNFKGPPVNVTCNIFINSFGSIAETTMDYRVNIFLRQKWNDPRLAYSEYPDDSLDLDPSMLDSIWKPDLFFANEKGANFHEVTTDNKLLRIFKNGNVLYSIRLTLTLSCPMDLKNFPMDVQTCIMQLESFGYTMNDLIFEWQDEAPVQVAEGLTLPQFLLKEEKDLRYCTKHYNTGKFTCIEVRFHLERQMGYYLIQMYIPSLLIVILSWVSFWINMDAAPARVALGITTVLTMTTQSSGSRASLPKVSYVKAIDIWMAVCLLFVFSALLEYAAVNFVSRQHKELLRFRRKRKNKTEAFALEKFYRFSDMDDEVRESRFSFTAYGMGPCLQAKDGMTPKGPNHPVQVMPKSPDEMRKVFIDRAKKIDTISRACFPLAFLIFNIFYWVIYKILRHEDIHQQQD
# [17] = target: T1, Glycine receptor subunit alpha-3; test: Binding affinity to human glycine alpha3 receptor expressed in HEK293T cells by SPR assay; design: species or system HEK-293T
# [18] = Ratio of unbound Cmax in mouse brain to EC50 for glycine alpha3 receptor in mouse model of spared nerve injury-induced tactile allodynia at 30 mg/kg, ip
# How it was run: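 After intraperitoneal dosing, brains were collected at multiple time points. Unbound brain concentration is total brain concentration × brain fraction unbound, divided by mouse GlyRα3 potentiation EC₅₀.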
# Liver [19] = test: Drug metabolism in mouse liver microsomes assessed as oxidation of quinolinone core up to 40 mins in presence of NADPH; format: ADME, microsome
# Liver [20] = test: Drug metabolism in mouse liver microsomes assessed as oxidation of pyrrolidine ring up to 40 mins in presence of NADPH; format: ADME, microsome
# Liver [21] = test: Drug metabolism in mouse liver microsomes assessed as oxidation of benzodioxolane moiety up to 40 mins in presence of NADPH; format: ADME, microsome
# Plasma [22] = test: Unbound Cmax in mouse plasma at 50 mg/kg, ip; format: ADME, organism-based; details: in vivo
Compound,MEC [1] [µM],microsomal CLint [2] [µL/min/mg],Papp [3] [×10⁻⁶ cm/s],efflux ratio (human MDR1),efflux ratio (human BCRP),other results
C[C@H]1[C@@H]2C(=O)N(C)c3ccncc3[C@@H]2CN1S(=O)(=O)c1ccc2c(c1)OCO2,> 25,,,,,
CN1C(=O)[C@@H]2CN(S(=O)(=O)c3ccc4c(c3)OCO4)C[C@@H]2c2cc(O)ccc21,0.39,499,18,3.2,3.1,
CC(C)C[C@H](CN)CC(=O)O,,,,,,Activity (Mus musculus [4]): Active
C[C@@H]1[C@@H]2c3cnccc3N(C)C(=O)[C@@H]2CN1S(=O)(=O)c1ccc2c(c1)OCO2,> 25,,,,,
CN1C(=O)[C@H]2CN(S(=O)(=O)c3ccc4c(c3)OCO4)C[C@H]2c2ccccc21,6.3,2440,,,,
CN1C(=O)[C@@H]2CN(S(=O)(=O)c3ccn4ccnc4c3)C[C@@H]2c2cnccc21,3.1,36,16,30,8.3,
CN1C(=O)[C@@H]2CN(S(=O)(=O)c3ccc4c(c3)OCO4)C[C@@H]2c2ccncc21 (racemic),6.3,225,,,,
CN1C(=O)[C@@H]2CN(S(=O)(=O)c3ccc4scnc4c3)C[C@@H]2c2cnccc21,1.56,79,48,3.3,1.4,Ratio [5]: 0.15
C[C@@H]1[C@@H]2C(=O)N(C)c3ccncc3[C@@H]2CN1S(=O)(=O)c1ccc2c(c1)OCO2,3.1,,,,,
CN1C(=O)[C@@H]2CN(S(=O)(=O)c3ccc4c(c3)CCO4)C[C@@H]2c2cnccc21,3.1,225,50,4.3,1.2,Ratio [6]: 0.19
C[C@@H]1[C@H]2c3cnccc3N(C)C(=O)[C@H]2CN1S(=O)(=O)c1ccc2c(c1)OCO2,> 25,,,,,
CN1C(=O)[C@@H]2CN(S(=O)(=O)c3ccc(F)c(Cl)c3)C[C@@H]2c2cnccc21,3.1,432,49,1.2,1.1,
CN1C(=O)[C@]2(F)CN(S(=O)(=O)c3ccc4c(c3)OCO4)C[C@@H]2c2cnccc21 (racemic),> 25,,,,,
C[C@H]1[C@H]2c3cnccc3N(C)C(=O)[C@H]2CN1S(=O)(=O)c1ccc2c(c1)OCO2,> 25,,,,,
CN1C(=O)[C@@H]2CN(S(=O)(=O)c3ccc4ocnc4c3)C[C@@H]2c2cnccc21,0.39,73,25,3.6,1.1,Drug degradation [7]: 50%; Stability [8]: Unstable; Drug degradation [9]: 30%; Stability (Plasma [10]): Unstable
"CN1C(=O)[C@]2(C)CN(S(=O)(=O)c3ccc4c(c3)OCO4)C[C@@H]2c2ccccc21 (single isomer, unassigned)",> 25,,,,,
CN1C(=O)[C@H]2CN(S(=O)(=O)c3ccc4c(c3)OCO4)C[C@H]2c2cnccc21,> 25,213,14,1,0.9,Activity (Mus musculus [11]): inactive

Compound,MEC [1] [µM],microsomal CLint [2] [µL/min/mg],Papp [3] [×10⁻⁶ cm/s],efflux ratio (human MDR1),efflux ratio (human BCRP),other results
CN1C(=O)[C@@H]2CN(S(=O)(=O)c3ccc4ncn(C)c4c3)C[C@@H]2c2cnccc21,3.1,,,,,
CN1C(=O)[C@@H]2CN(S(=O)(=O)c3ccc4c(c3)OCC4)C[C@@H]2c2cnccc21,1.56,177,28,2.9,0.7,Ratio [5]: 0.38
CN1C(=O)[C@]2(C#N)CN(S(=O)(=O)c3ccc4c(c3)OCO4)C[C@@H]2c2cnccc21 (racemic),> 25,,,,,
CN1C(=O)[C@@H]2CN(S(=O)(=O)c3ccc4ccoc4c3)C[C@@H]2c2cnccc21,1.56,115,,,,
CN1C(=O)[C@@H]2CN(S(=O)(=O)c3ccc4c(c3)OCO4)C[C@@H]2c2cc(F)ccc21 (racemic),0.78,761,,,,
C[C@H]1[C@@H]2c3cnccc3N(C)C(=O)[C@@H]2CN1S(=O)(=O)c1ccc2c(c1)OCO2,> 25,,,,,
CN1C(=O)[C@@H]2CN(S(=O)(=O)c3ccc4c(c3)OCO4)C[C@@H]2c2ncccc21,0.78,136,45,1.5,1,solubility [12]: 7 µM; solubility [13]: 28 µM; Ratio [14]: 0.006
CN1C(=O)[C@@H]2CN(S(=O)(=O)c3ccc4c(c3)OCO4)C[C@@H]2c2cnccc21,0.2,151,52,0.8,0.9,solubility [12]: 235 µM; solubility [13]: 296 µM; fold change (FC) (Mus musculus [11]): 4.9; Ratio [14]: 0.62
O=S(=O)(c1ccc2c(c1)OCO2)N1C[C@@H]2c3nccn3-c3ccccc3[C@@H]2C1,6.3,1670,,,,
CN1C(=O)[C@@H]2CN(S(=O)(=O)c3ccc4c(c3)OCO4)C[C@]2(C)c2cnccc21 (racemic),> 25,,,,,
O=S(=O)(c1ccc2c(c1)OCO2)N1C[C@@H]2c3ccccc3-n3ccnc3[C@@H]2C1,3.1,901,58,1.7,1.3,fCmax (Plasma [15]): 0.13 µM
CN1C(=O)[C@@H]2CN(S(=O)(=O)c3ccc4c(c3)OCO4)C[C@@H]2c2cccnc21 (racemic),3.1,760,,,,
CN1C(=O)[C@@H]2CN(S(=O)(=O)c3ccc4c(c3)OCO4)C[C@@H]2c2cc(C#N)ccc21 (racemic),12.5,374,,,,
C[C@@H]1[C@H]2C(=O)N(C)c3ccncc3[C@H]2CN1S(=O)(=O)c1ccc2c(c1)OCO2,> 25,,,,,EC50 [16]: > 25 µM; Kd [17]: > 20 µM
CN1C(=O)[C@@H]2CN(S(=O)(=O)c3ccc4nc[nH]c4c3)C[C@@H]2c2cnccc21,3.1,< 14,,,,Ratio [18]: 0.047
CN1C(=O)[C@@H]2CN(S(=O)(=O)c3ccc4c(c3)OCO4)C[C@@H]2c2ccccc21,0.78,,46,,,Drug metabolism (Liver [19]): Metabolite_Detected; Drug metabolism (Liver [20]): Metabolite_Detected; Drug metabolism (Liver [21]): Metabolite_Detected; fCmax (Plasma [22]): 0.07 µM
